Bioassay records as filed in PubChem BioAssay.
RAD54 inh – inhibitors of human RAD54 branch migration, primary screen, biochemical, fluorescence, single point; DNA repair and recombination protein RAD54-like (Homo sapiens), Q92698; RAD54 Holliday junction branch migration, FAM/BHQ fluorescence; inhibition, % at 10.4 µM; actives 0.14% (n = 360,000);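 active = mean normalized replicate activity at least 40 and at least half of replicates scoring 40 or more; inconclusive = only one of the two criteria met; inactive = mean below 40 and under half of replicates reaching 40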;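 note: 0% = median of neutral control wells and 100% = median of positive control wells; inhibitors cause a drop in the FAM fluorescence signal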
PAX8 inh HTS – inhibitors of PAX8-driven TPO luciferase reporter, primary screen, RMG-I cells, single concentration; SteadyGlo, 24 h; AID 652154, 2013; actives 1.2% (n = 360,000); inhibition, % at 12.6 µM;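 active = mean replicate inhibition at least 60% with every replicate also reaching 60%; inconclusive = only one of the two criteria is met; inactive = mean below 60% and not all replicates reaching 60%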;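 note: luciferase light reporting Pax8 driven TPO promoter activity; plate controls were median of neutral control wells for no effect and mitoxantrone controls for full effect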
FN deposition inh – inhibitors of fibronectin matrix deposition, primary screen, AH1F cells, Alexa488-fibronectin fluorescence, plate reader | AH1F fibroblasts, overnight | inhibition, % at 12.6 µM | actives 0.086% (n = 350,000) | AID 743247, 2014;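 active = mean inhibition across replicates of 30% or more, regardless of how many single replicates reach that level; inconclusive = mean under 30% yet at least half of replicates reach 30%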;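 note: positive control wells lacked labelled fibronectin entirely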
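test system = AH1F fibroblasts assembling fluorescent fibronectin matrix | quantity = 10000 AH1F cells per well | buffer or medium = DMEM plus 2% serum, read in PBS | doses = single dose, pinned | incubation = 1 h cell attachment, overnight exposure to compound and label | detection = fluorescence at 485 nm excitation, 525 nm emission | read-out basis = inhibition from reduced deposited-fibronectin fluorescence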
RAD52 inh – RAD52 DNA annealing inhibitors, primary screen, biochemical, FRET, single point, set 2. recombinant RAD52 DNA annealing, FRET fluorescence. inhibition, % at 18.7 µM. AID 651710, 2012. DNA repair protein RAD52 homolog (Homo sapiens), P43351. actives 0.46% (n = 360,000);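 active = every replicate showing at least 50% inhibition; inconclusive = mean inhibition at least 50% but not in every replicate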
Active calls of the source: *; i = inactive; u = inconclusive; x = no result shown. A selection: hits, their analogues and other compounds. The true share with any hit is near 1.3%.

SMILES	RAD54 inh	PAX8 inh HTS	FN deposition inh	RAD52 inh
O=c1[nH]c2ccccc2n1C1CCN(C(c2ccccc2OC(F)(F)F)c2nnnn2-c2ccc3c(c2)OCCO3)CC1 (stereo not drawn)	5	94*	-13	-10
Oc1ccc(CCN2CCCCC2)cc1	-2	9	6	-82
COC(=O)C[C@]1(C(=O)OC)CN(C#N)N(c2ccc(Cl)cc2)C12c1ccccc1-c1ccccc12	-8	109*	41*	-8
CCCCNC(=O)Nc1ccc(C(O)(C(=O)OCC)C(F)(F)F)cc1 (stereo not drawn)	6	x	0	x
CC12CCC3C(CCC4(O)CC(O)CCC34C=O)C1(O)CCC2C1=CC(=O)OC1 (stereo not drawn)	x	101*	19	-7
COc1cccc(C(c2nnnn2-c2ccc3c(c2)OCCO3)N2CCC(n3c(=O)[nH]c4ccccc43)CC2)c1OC (stereo not drawn)	2	93*	-2	-14
COc1ccc(-n2nnnc2C(c2ccnc3ccccc23)N2CCC(n3c(=O)[nH]c4ccccc43)CC2)cc1 (stereo not drawn)	-8	3	x	1
CSCCC(c1nnnn1-c1ccc2c(c1)OCCO2)N1CCC(n2c(=O)[nH]c3ccccc32)CC1 (stereo not drawn)	2	93*	-1	-26
O=c1[nH]c2ccccc2n1C1CCN(C(CCc2ccccc2)c2nnnn2C2CCCC2)CC1 (stereo not drawn)	11	-8	-1	-14
C[C@H]1O[C@@H](OC2CC[C@]3(C=O)[C@H]4CC[C@]5(C)[C@@H](C6=CC(=O)OC6)CC[C@]5(O)[C@@H]4CC[C@]3(O)C2)CC2OC(C)(C)OC21 (stereo partly drawn)	x	108*	17	-11
COC1C(OC(=O)c2ccc(C)[nH]2)C(O)C(Oc2ccc3c(O)c(NC(=O)c4ccc(O)c(CC=C(C)C)c4)c(=O)oc3c2Cl)OC1(C)C (stereo not drawn)	19	x	x	-1
COc1cccc2c1C(=O)c1c(O)c3c(c(O)c1C2=O)CC(O)(C(C)=NO)CC3OC1CC(N)C(O)C(C)O1 (stereo not drawn)	x	-16	-1	i
O=c1[nH]c2ccccc2n1C1CCN(C(c2cccc3ccccc23)c2nnnn2Cc2ccccc2)CC1 (stereo not drawn)	-7	73*	x	-17
CN(C(=O)Cc1ccc2c(c1)OCO2)C1CCCN(Cc2ccccc2F)C1 (stereo not drawn)	-3	-10	-2	-14
Cc1cc2c(C(C)C)c(O)c(O)c(C=O)c2c(O)c1-c1c(C)cc2c(C(C)C)c(O)c(O)c(C=O)c2c1O	12	104*	13	3
O=C(Cc1cccnc1)N1CCCCN2[C@H](C1)[C@H](c1ccc(/C=C/c3ccccc3)cc1)[C@@H]2CO	-8	81*	x	-18
COC1CCC(OC2CC(C3(C)CCC4(CC(O)C(C)C(C(C)/C=C(\C)C(=O)C(C)CC(C)C(=O)O)O4)O3)OC3(OC(C4OC(O)(CO)C(C)CC4C)CC3C)C2C)OC1C (stereo not drawn)	x	106*	-7	14
COC(=O)C1=C(c2ccc(C(C)=O)cc2)C[C@@H]2CC[C@H]1N2C(=O)N1CCOCC1	13	-5	6	-3
C=CCCC[C@@H]1OC(=O)CNC(=O)C([C@@H](C)CC)NC(=O)[C@@H]2CCCN2C(=O)C([C@@H](C)CC)OC(=O)[C@H](Cc2ccccc2)N(C)C(=O)[C@H](C(C)C)NC(=O)C1(C)C (stereo partly drawn)	-7	55	3	-6
Nc1cc(C(=O)Nc2ccc(Cl)cc2)ccc1N1CC2CC(C1)c1cccc(=O)n1C2 (stereo not drawn)	-14	23	11	-7
CCC(c1nnnn1-c1ccc2c(c1)OCCO2)N1CCC(n2c(=O)[nH]c3ccccc32)CC1 (stereo not drawn)	-1	85*	9	-8
C[C@H]1[C@H](OC(=O)CCC(=O)NCc2ccc(C(=O)O)cc2)O[C@@H]2O[C@@]3(C)CC[C@H]4[C@H](C)CC[C@@H]1C24OO3	-21	x	x	x
CC(=O)OCC12CC(OC(=O)CC(C)C)C(C)=CC1OC1C(O)C(OC(C)=O)C2(C)C12CO2 (stereo not drawn)	x	102*	9	-9
COc1ccc(-n2nnnc2C(c2cccs2)N2CCC(n3c(=O)[nH]c4ccccc43)CC2)cc1 (stereo not drawn)	0	71*	x	-26
Cn1cnc([N+](=O)[O-])c1Sc1ccc([N+](=O)[O-])cc1	-3	25	3	-6
CN1C(=O)N(C)C(=O)C(CCc2ccncc2)(Cc2ccc3c(c2)OCO3)C1=O	3	x	-20	x
COc1c(O)cc2c(c1OC)-c1ccc(SC)c(=O)cc1C(NC(C)=O)CC2 (stereo not drawn)	x	u	-24	-4
CC/C(=C\C=C\[C@@H]1C=C[C@@H]2CCC[C@H]2[C@@H]1C(=O)c1ccc[nH]1)[C@@H]1O[C@@H]([C@@H](C)C(=O)O)CC[C@@H]1C	-10	x	-9	x
COc1cc(C2c3cc4c(cc3CC3COC(=O)C32)OCO4)cc(OC)c1O (stereo not drawn)	x	75*	-27	-15
